Data published in publication PMC6422976 (Osteoporosis International, 2018).

Tests used:
[1] = Comparative single-dose PK of teriparatide; assay type: in vivo, human; conditions: for tlast / Cmax / tmax / AUC0-tlast: single 20 μg/80 μL s.c. dose, N = 51; for tlast: AM ± SD; for Cmax: ELISA; for Cmax / AUC0-tlast: GM (GCV%); for tmax: Median (Minimum, Maximum); for AUC0-tlast: abdomen, PTH(1-34) ELISA
Procedure, shortened: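 Randomised, double-blind, two-period, two-sequence cross-over in healthy women aged 18–55 y (BMI 18.5–27.0 kg/m2). Single 20 μg/80 μL s.c. abdominal injection of test or reference teriparatide at hour 0, with a 24 h washout. Plasma sampled pre-dose and at 10–240 min. High-sensitivity human PTH(1-34) ELISA. Non-compartmental parameters; ANOVA on ln values; geometric mean test/reference ratios with 94.12% CI (α 0.0294, two-stage design).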

[2] = Safety: treatment emergent adverse events in healthy women; assay type: in vivo, human; conditions: single 20 μg s.c.; for TEAE: General disorders and administration site conditions: number of subjects (%)
Procedure, shortened: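 Healthy women received single 20 μg/80 μL s.c. injections in each cross-over period. Monitoring covered physical examinations, vital signs, ECGs, pulse oximetry, adverse events, injection-site reactions and clinical laboratory tests. Adverse events in the washout were assigned to the preceding treatment. Results were summarised per treatment arm as subject counts; Fisher's exact test.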

serum calcium = assay: Serum calcium; assay type: in vivo, human; conditions: for Serum-corrected calcium Cmax, mean / Serum-corrected calcium tmax, mean / Serum-corrected calcium AUC0-tlast, geom. mean / Serum-corrected calcium Cmax, geom. mean / Serum-corrected calcium AUC0-tlast, median / Serum-corrected calcium Cmax, median / Serum-corrected calcium tmax, median: single 20 μg/80 μL s.c. injection, healthy women, N = 53; for Serum-corrected calcium Cmax, mean / Serum-corrected calcium tmax, mean: arithmetic mean; for Serum-corrected calcium AUC0-tlast, geom. mean / Serum-corrected calcium Cmax, geom. mean: geometric mean
Procedure, shortened: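 Serum drawn within 2.5 h before dosing and at 120, 180 and 240 min and 6, 8 and 12 h after a single 20 μg/80 μL s.c. dose. Total calcium measured photometrically via the NM-BAPTA complex under alkaline conditions (LLOQ 0.8 mg/dl). Values albumin-corrected as Ca (mmol/L) + ((40 − ALB (g/L)) × 0.02). AUC0-tlast, Cmax and tmax calculated.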

[3] = after at least 12 months of treatment, 20 μg daily s.c. doses; cited from earlier work
[4] = geometric least-squares mean from ANOVA, single 20 μg s.c., healthy women
[5] = RGB-10/reference, two-stage design
[6] = RGB-10/reference, two-stage design, acceptance range 80.00–125.00%
[7] = geometric mean ratio = 100 * (RGB-10/reference)

| Substance | tlast ([1]; healthy women) [h] | Cmax ([1]; healthy women) | tmax ([1]; healthy women) | AUC0-tlast ([1]; healthy women) | TEAE: General disorders and administration site conditions [2] | Serum-corrected calcium Cmax, mean (serum calcium) [mmol/L] | Serum-corrected calcium tmax, mean (serum calcium) [h] | Serum-corrected calcium AUC0-tlast, geom. mean (serum calcium) [mmol·h/L] | Serum-corrected calcium Cmax, geom. mean (serum calcium) [mmol/L] | Serum-corrected calcium AUC0-tlast, median (serum calcium) [mmol·h/L] | Serum-corrected calcium Cmax, median (serum calcium) [mmol/L] | Serum-corrected calcium tmax, median (serum calcium) [h] | other results |
| --- | --- | --- | --- | --- | --- | --- | --- | --- | --- | --- | --- | --- | --- |
| teriparatide [Reference, reference compound] | 2.58 ± 0.707 | 89.2 (37.1%) pg/mL | 0.417 (0.167, 0.667) h | 99.0 (35.0%) pg*h/mL | 8 (15%) | 2.35 | 5.03 | 27.61 | 2.35 | 27.56 | 2.34 | 6.00 | AUC0-inf, geometric LSM [1, 4]: 0.11566 ng·h/mL; AUC0-tlast, geometric LSM [1, 4]: 0.10086 ng·h/mL; Cmax, geometric LSM [1, 4]: 0.09018 ng/mL; t1/2, geometric LSM [1, 4]: 0.72 h; patients with anti-teriparatide antibodies [3]: 2.8% |
| teriparatide [RGB-10] | 2.49 ± 0.729 | 82.4 (40.1%) pg/mL | 0.334 (0.166, 0.585) h | 91.8 (40.9%) pg*h/mL | 13 (24%) | 2.35 | 5.21 | 27.59 | 2.35 | 27.56 | 2.34 | 6.00 | bioequivalence conclusion ([1]; 94.12% CIs of GMRs of AUC0-tlast and Cmax within 80–125%): bioequivalent; 94.12% CI of GMR, AUC0-inf [1, 5]: 83.75–96.33%; 94.12% CI of GMR, t1/2 [1, 5]: 83.28–100.29%; 94.12% CI of GMR, AUC0-tlast [1, 6]: 85.20–98.60%; 94.12% CI of GMR, Cmax [1, 6]: 85.51–99.52%; extent, total extent and peak teriparatide exposure (AUC0-tlast, AUC0-inf, Cmax) lower than for the reference ([1]; based on GMR, plasma): 8 to 10%; GMR% AUC0-inf [1, 7]: 89.82%; GMR% AUC0-tlast [1, 7]: 91.66%; GMR% Cmax [1, 7]: 92.25%; GMR% t1/2 [1, 7]: 91.39%; half-life shorter than for the reference ([1]; in vivo): 9%; mean CL/F higher than for the reference product ([1]; in vivo): approximately 13%; mean Vz/F compared with the reference ([1]; in vivo): similar; serious adverse events (SAEs) [2]: no SAEs observed; 95% CIs of the GMR of corrected calcium (serum calcium; RGB-10/reference): 99–101%; GMR of serum calcium AUC (serum calcium; RGB-10/reference): 99.93%; GMR of serum calcium Cmax (serum calcium; RGB-10/reference): 99.87%; median difference of serum calcium tmax (serum calcium; RGB-10 versus reference): 0.001 |
